Experimental findings from ChEMBL document CHEMBL3853287, “Characterization of Emodin as a Therapeutic Agent for Diabetic Cataract” (J Nat Prod, 2016) are described below.

Data set [1] addresses T1, Aldo-keto reductase family 1 member B1 (Homo sapiens, UniProt P15121). In words: Inhibition of human recombinant aldose reductase expressed in Escherichia coli using DL-glyceraldehyde as substrate in presence of NADPH by spectrophotometric analysis.
Data set [2] concerns the target T1, Aldo-keto reductase family 1 member B1. In words: Uncompetitive inhibition of human recombinant aldose reductase expressed in Escherichia coli using DL-glyceraldehyde as substrate by double reciprocal plot analysis.
The nature of data set [3]: Cytotoxicity against human FHL124 cells assessed as reduction in cell viability at 10 uM after 24 hrs by MTT assay. The format is toxicity, cell-based. The conditions noted are these: fhl124, 24 h. In a few lines:
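FHL 124 human lens epithelial cells grown in low-glucose (1 g L−1) DMEM with 4 mM L-glutamine and 5% FBS at 37 °C, 5% CO2. Seeded at 10^4 cells, treated with emodin for 24 h, then given MTT for 4 h. Viability read as absorbance at 570 nm.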

Data set [4] concerns the target T1, Aldo-keto reductase family 1 member B1. Description: Inhibition of aldose reductase in human FHL124 cells assessed as reduction in high glucose-induced elevation of sorbitol accumulation at 5 uM after 24 hrs by colorimetric assay. The class given is cell-based. In a few lines:
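FHL 124 cells (10^5 per 60 mm dish) treated with emodin (5 μM) plus low (5 mM) or high (30 mM) glucose for 24 h. Cells washed twice in cold PBS, lysed and deproteinized. Sorbitol measured in neutralized samples by colorimetric kit at 560 nm.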

The target is the same in data set [5]. Description: Inhibition of human recombinant aldose reductase expressed in Escherichia coli at 1 uM using DL-glyceraldehyde as substrate in presence of NADPH measured up to 7 days at 37 degC by spectrophotometric analysis. Summed up:
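Inhibitor (1 μM, in DMSO) pre-incubated at 37 °C for 1, 3, 5 and 7 days before testing. Recombinant human AKR1B1 from E. coli then assayed by NADPH oxidation at 340 nm with 1.0 mM DL-glyceraldehyde and 150 μM NADPH in HEPES pH 7.5 buffer. Means ± SEM, n = 3.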

In data set [6] the test system is Mus musculus. Description: In vivo inhibition of aldose reductase in transgenic PAR37 mouse expressing human aldose reductase assessed as reduction in vacuolization at 35 mg/kg, po for 16 days by hematoxylin/eosin staining. The format is functional, organism-based. Summed up:
(§1)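 PAR37 human AR transgenic mice and nontransgenic littermates, roughly equal by sex. Nursing mothers given 35 mg kg−1 in drinking water (DMSO vehicle) from pups' birth, or from 3 days before birth in one group. Sorbinil 80 mg kg−1 served as ARI control. Lenses taken at P16 and H&E-stained; vacuolated cross-sectional area measured on sections.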

Data set [7] relates to Mus musculus. Description: In vivo inhibition of aldose reductase in wild type mouse assessed as reduction in vacuolization at 35 mg/kg, po for 16 days by hematoxylin/eosin staining. The class given is functional, organism-based. Summed up: as §1
The subject of data set [8] is Mus musculus. In words: In vivo inhibition of aldose reductase in wild type mouse assessed as reduction in vacuolization at 35 mg/kg, po administered 3 days prior to birth followed by compound treatment till day 16 by hematoxylin/eosin staining. The format is functional, organism-based. In a few lines:
as §1

Data set [9] relates to Mus musculus. In words: In vivo inhibition of aldose reductase in transgenic PAR37 mouse expressing human aldose reductase assessed as vacuolization at 35 mg/kg, po for 16 days by hematoxylin/eosin staining (reference value: 18%). The format is functional. More on the design: scale not given: the % may be the effect or the level left. In a few lines:
as §1

The subject of data set [10] is Mus musculus. In words: In vivo inhibition of aldose reductase in transgenic PAR37 mouse expressing human aldose reductase assessed as vacuolization at 35 mg/kg, po administered 3 days prior to birth followed by compound treatment till day 16 by hematoxylin/eosin staining (reference value: 18%). The class given is functional. More on the design: scale not given: the % may be the effect or the level left. In a few lines:
as §1

Data set [11] concerns Mus musculus. Description: In vivo inhibition of aldose reductase in transgenic PAR37 mouse expressing human aldose reductase assessed as reduction in vacuolization at 80 mg/kg, po for 16 days by hematoxylin/eosin staining. The format is functional, organism-based. In a few lines:
(§2)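 Drug dissolved in DMSO was given in the drinking water of nursing mothers from the pups' birthdate, dosed at 80 mg kg−1 to the mother; vehicle group received DMSO. Pups were PAR37 human AR transgenic mice or nontransgenic littermates, balanced by gender, n = 3. Lenses were taken at P16 and sectioned with H&E staining, and vacuolated cross-sectional area was measured as percent of lens.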

Data set [12] deals with Mus musculus. In words: In vivo inhibition of aldose reductase in wild type mouse assessed as reduction in vacuolization at 80 mg/kg, po for 16 days by hematoxylin/eosin staining. The class given is functional, organism-based. Summed up:
as §2

In data set [13] the test system is Mus musculus. In words: In vivo inhibition of aldose reductase in transgenic PAR37 mouse expressing human aldose reductase assessed as vacuolization at 80 mg/kg, po for 16 days by hematoxylin/eosin staining (reference value: 18%). The class given is functional. More on the design: scale not given: the % may be the effect or the level left. In a few lines:
as §2

Structures are written as SMILES. Calls of active or inactive are those of the source. The rule behind the calls is not given here.

As to `Cc1cc(O)c2c(c1)C(=O)c1cc(O)cc(O)c1C2=O` [EMODIN], in data set [1], the IC50 was 2690 nM. Also, in data set [2], the Ki was 2110 nM. The Activity result was “Toxic” in [3], 6.3% in [9] and 2% in data set [10]. Besides, the inhibition result in [4], in data set [5], in [6], in [7] and in [8] was “Active” in each case.
Regarding `O=C1NC(=O)[C@@]2(CCOc3ccc(F)cc32)N1` [SORBINIL], the inhibition result in [11] and in data set [12] was “Active” in each case. Moreover, in [13], the Activity is recorded as 3.8%.

As usually defined, the IC50 is the point on the concentration scale where inhibition reaches its midpoint. The term Ki denotes the equilibrium dissociation constant of an inhibitor or competing ligand from its target.
